Not all results are given here.
HKDC1 activator – increases human hexokinase HKDC1 activity; actives 0.056% (n = 340,000); activity change, negative = activation, % at 20 µM; recombinant HKDC1, G6PDH/diaphorase resazurin fluorescence; stronger effect = lower value;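 active = activation of 40% or more at 20 µM, a change of -40% or lower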
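Dosing: single compound dose of 20 µM, 1% DMSO final / Test system: in-house human HKDC1 enzyme, G6PDH and diaphorase coupling enzymes / Quantity: 5 µg/mL HKDC1 final / Incubation: enzyme reaction 90 min, room temperature, in dark / Buffer or medium: pH 8.0 Tris with MgCl2 / Detection: coupled resazurin-to-resorufin fluorescence, Ex 525/Em 613 nm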
The depositor's hits bear a star.

SMILES	HKDC1 activator
COc1ccc(-c2cc(N)n(CCC#N)n2)c(OC)c1	40
CCN(CC)Cc1cc(O)c(CN(CC)CC)cc1O	47
COc1ccc2[nH]c(=O)c(CN(C3CCCCC3)C(c3nnnn3Cc3ccco3)C(C)C)cc2c1 (stereo not drawn)	37
CCOc1ccc2c(ccc(/C=C/c3cc(C)c4cccnc4c3O)[n+]2C)c1	46
COc1ccccc1Nc1ccc2c(O)cc(S(=O)(=O)O)cc2c1	38
O=C(O)c1ccccc1N=Nc1c(O)[nH]c2ccc([N+](=O)[O-])cc12	37
O=c1c2ccccc2nc(/C=C/c2cccnc2)n1Cc1ccccc1	81
COc1ccc(-c2nc3c(C(=O)NCCN(C)C)cccc3c3ccccc23)cc1	39
C=CC(=O)N1C/C(=C/c2ccc(Cl)cc2)C(=O)/C(=C\c2ccc(Cl)cc2)C1	45
Cn1cnc([N+](=O)[O-])c1Sc1ccc(Br)cc1	-58*
O=C1C(Cl)=C(N2CCC(C(=O)O)CC2)C(=O)c2ccccc21	50
CC(=O)NC1C(=O)N(CCN2CCOCC2)c2ccc(F)cc21 (stereo not drawn)	79
O=C1C=C(N(CCO)Cc2ccccc2)c2ccccc2C1=O	35
CCCCC(=O)NC(c1ccc(N(CC)CC)cc1)c1ccc2cccnc2c1O (stereo not drawn)	-46*
Oc1ccc2ccccc2c1/C=N/c1nccs1	37
Cc1c(C(=O)Oc2ccc(-c3cnc4ccccc4n3)cc2)cccc1[N+](=O)[O-]	-89*
Oc1ccc(Br)cc1CNc1cccc2cccnc12	40
COc1ccc(/C=C/C(=O)NC(=S)NNC(=O)c2cnccn2)cc1	-40*
O=C(CSc1nnc(CCCN2C(=O)c3cccc4cccc(c34)C2=O)n1-c1ccccc1)N1CCN(CCO)CC1	42
Cc1ccc(NC2=C/C(=N\S(=O)(=O)c3cccs3)c3ccccc3C2=O)c(C)c1	40
O=C(O)c1cccc2cccc(-c3c4ccc(=O)c(O)c-4oc4c(O)c(O)ccc34)c12	70
O=C(O)c1ccc(-c2ccc(/C=c3/sc4nc5ccccc5n4c3=O)o2)cc1Cl	45
CCN1C/C(=C\c2cccc([N+](=O)[O-])c2)C(=O)/C(=C/c2cccc([N+](=O)[O-])c2)C1	43
CC(=NNC(=S)SCc1ccccc1)c1ccccn1	-47*
O=C(CNC(=O)c1cccs1)N/N=C/c1ccc(O)cc1O	-46*
SMILES	HKDC1 activator
Cc1cc(C2=NNC(=Nc3ccc(S(=O)(=O)N4CCOCC4)cc3)SC2)c(C)n1C	-73*
CN(C)c1ccc2nc3ccc(=[N+](C)C)cc-3sc2c1	36
O=C(C1=C(O)C(=O)N(c2nc3ccc(Cl)cc3s2)C1c1ccco1)c1ccco1 (stereo not drawn)	36
O=C1C(Nc2ccccc2)=C/C(=N/S(=O)(=O)c2cccs2)c2ccccc21	68
COc1ccc(CN2CCn3nc(C(=O)NC(C)C)cc3C2=O)cc1	-75*
COC(=O)c1cc(C)nc2c1C(=O)C(=O)C=C2N1CCOCC1	68
CCC(Sc1nc(C)cc(C)n1)C(=O)NC1=NN=C(c2ccc(C)cc2)CS1 (stereo not drawn)	-149*
Cn1nccc1C(=O)N1CCN(c2cccc(Cl)c2)CC1	39
O=C(O)c1ccccc1-c1ccc(/C=c2\sc3nc4cc(Br)cnc4n3c2=O)o1	68
COc1ccc(C(=O)c2coc3c2C(=O)C(=O)c2ccccc2-3)cc1	61
COc1cc([N+](=O)[O-])ccc1-c1ccc(/C=C2\C(=O)ON=C2c2ccccc2)o1	44
O=C(O)CSc1cc(NS(=O)(=O)c2cccc([N+](=O)[O-])c2)c2ccccc2c1O	59
CCOC(=O)c1c(NC(=O)CSc2nnnn2-c2ccc(OC)cc2)sc(C)c1C	-48*
CCc1ccc(S(=O)(=O)Nc2cc(SCC(=O)O)c(O)c3ccccc23)cc1	54
O=C(CSc1n[nH]c(=O)[nH]c1=O)Nc1ccc2c(c1)C(=O)c1ccccc1C2=O	52
O=S(=O)(Nc1ccc(O)c2ccccc12)c1cccs1	51
O=C(O)c1ccc(NC2=C(Cl)C(=O)c3ccccc3C2=O)cc1	-131*
Cc1ccc(-c2ccc(/C=C3\C(=O)ON=C3c3ccccc3)o2)c([N+](=O)[O-])c1	43
CC(=O)c1cc(O)c2ccccc2c1O	44
CCc1c(C)c(C#N)c2nc3ccccc3n2c1NC	-66*
O=C1OC(c2ccccc2)=N/C1=C/c1cccc(OC(=O)c2cccs2)c1	39
Cc1ccc(S(=O)(=O)Nc2c(O)ccc3ccccc23)cc1	38
O=C1C=C(NCc2ccccc2)c2ccccc2C1=O	80
CN(C)c1ncc(C2=C(Cl)C(=O)C(N3CCCC3)=C(Cl)C2=O)s1	35
COC1=C(OC)C(=O)C(Sc2ccc3ccccc3c2)=CC1=O	71
SMILES	HKDC1 activator
Cc1ccc2cc(CCNC(=O)c3ccc(S(=O)(=O)N4CCCCC4)cc3)c(=O)[nH]c2c1	40
CN(C)C(=O)/C(C#N)=C\c1cc(Br)c(Sc2ccc(Cl)cc2)o1	35
COc1ccc2c(c1)C(=NNC(=O)c1ccccn1)c1cc(OC)ccc1-2	42
N=C1/C(=C/c2coc3ccccc3c2=O)C(=O)N=C2SC(c3ccco3)=NN12	38
Cc1n[nH]c(=O)c2c(NC(=O)CSc3nnc(C4CC4)n3C)oc(C)c12	40
COc1ccc(OC)c(NC(=O)CSc2ccc(-c3ccco3)nn2)c1	43
CC(C)(C)N=C1NN=C(c2ccc(S(=O)(=O)N3CCCCC3)cc2)CS1	-67*
COc1cc(/C=C2\SC(=Nc3ccc(Cl)c(C(=O)O)c3)NC2=O)c(Br)c(Br)c1O	40
COc1ccc(NC(=O)c2cc3ccccc3cc2O)cc1	38
COc1cccc(-n2c(N)c(C(=O)Nc3c(C)n(C)n(-c4ccccc4)c3=O)c3nc4ccccc4nc32)c1	36
O=c1[nH]c(=O)c2nc3c4ccccc4c4ccccc4c3nc2[nH]1	37
CCc1ccc2c(c1)C(NC(C)=O)C(=O)N2CCN1CCOCC1 (stereo not drawn)	80
O=C(O)c1ccc2c(=O)n(-c3ccccc3)c(=S)[nH]c2c1	84
Cc1cc(C)n(CCC(=O)N/N=C/c2ccc(O)cc2O)n1	-42*
Cc1cccc2c(N=NC(=O)c3ccc(NS(=O)(=O)c4cccs4)cc3)c(O)[nH]c12	36
NS(=O)(=O)c1ccc(N/N=C/c2ccc(O)c(O)c2O)c([N+](=O)[O-])c1	36
Cc1nc2c(c(=O)c3ccccc3n2C)c(=O)n1-c1ccccc1	51
Cc1[nH]n(-c2ccccc2)c(=O)c1/C=N/Nc1nncc(-c2ccccc2)n1	-47*
CCOC(=O)C1=C(Cc2ccc(Cl)cc2)C(=O)c2ccccc2C1=O	60
N=C1N(/N=C/c2ccccc2)C(=Nc2ccccc2)C(=S)N1c1ccccc1	-49*
CCC(C)(C)NC(=O)C1CCC(CNS(=O)(=O)c2cccc3nsnc23)CC1 (stereo not drawn)	51
CCOC(=O)/C=C(\C)Sc1cc(O)c2ccccc2c1O	57
COc1ccc2cc(/C=N/NC(=O)c3c(Cl)cnn3C)c(Cl)nc2c1	-75*
O=C(Nc1ccc(F)cc1)C(=O)c1c(O)[nH]c2ccc([N+](=O)[O-])cc12	42
O=C(O)c1ccc(S(=O)(=O)/N=C2\C=C(Nc3ccccc3F)C(=O)c3ccccc32)cc1	81
Cc1ccccc1/C=C/C(=O)c1ccc([N+](=O)[O-])o1	46
COC(=O)CCC(=O)OC1(C)C(=O)C2=CN(Cc3ccccc3)C(c3ccc(OC)cc3)=CC2=C(Br)C1=O (stereo not drawn)	43
O=C(NCCc1ccccc1)C(c1cccs1)N(C(=O)CCl)c1ccc(Cl)cc1 (stereo not drawn)	37
Cc1nc(COC(=O)c2cc(O)c3ccccc3c2O)cs1	60
NNc1ncnc2sc3c(c12)CCC3	-102*

Assay outcomes as filed in PubChem BioAssay.
